Results as given in the RNAGym collection of RNA variant scans (doi:10.1126/science.aae0568).
Fewer inactive variants are shown than the library holds.

B1: tRNA (parent)
chain: GUUCCGUUGGCGUAAUGGUAACGCGUCUCCCUCCUAAGGAGAAGACUGCGGGUUCGAGUCCCGUACGGAACG

Variants of: B1
Test: yeast fitness relative to wild type (ratio to wild type); higher = fitter; tRNA-Arg(CCU), competitive growth, 37 C, YPD
In short: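 Variants of the tRNA-Arg(CCU) gene, chemically synthesised with a 3% per-site mutation rate at 69 sites, were placed at the native genomic locus in Saccharomyces cerevisiae. The pooled strains were competed in YPD at 37°C for 24 hours in six parallel replicates. Gene amplicons from the start population and from each end population were read by 100-nucleotide paired-end sequencing. Darwinian fitness relative to wild type came from changes in genotype frequencies; genotypes needed ≥ 100 starting reads, and estimates < 0.5 were set to 0.5.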

Row | Variant | yeast fitness
1 | U26A A40G C49G C61A | 0.626
2 | G25C C34A C66U | 0.54
3 | G25C G39C G44C C60U G68C | ≤ 0.5
4 | G25C C55G | ≤ 0.5
5 | G25C C55A | 0.68
6 | G25A C31U G38C | 0.881
7 | G25C C27A C31G | ≤ 0.5
8 | G25C G51C | 0.654
9 | G25C G41C C46U C61G | ≤ 0.5
10 | G25C U59G | 0.678
11 | G25C U59C | 0.932
12 | G25A G50A G63C | 0.641
13 | G25C C46U G50A | 0.889
14 | G25C G39C U54G A65U | 0.514
15 | U26A A45G | 0.882
16 | U26A A45C | 0.698
17 | U26A C27G C31G G38C | ≤ 0.5
18 | G25C A70G | 0.873
19 | G25C A70C | 1.05
20 | G25C A70U | 0.867
21 | G25A G51A | 0.861
22 | G25C A69C | 1.07
23 | U26A A40U G58A A70C | ≤ 0.5
24 | G25C C31U G68U | 0.587

Row | Variant | yeast fitness
25 | G25C U32G G44A C46G | ≤ 0.5
26 | G25A U26C A36G | 1.07
27 | U26A A37G G48A C49G | ≤ 0.5
28 | G25A G51C C66U | ≤ 0.5
29 | U26A A40G C62U | 0.567
30 | G25C C31A A43U U54A | ≤ 0.5
31 | G25A U35A A36U C61U | ≤ 0.5
32 | G25C C34G C61U C66G | ≤ 0.5
33 | U26A A36C C61U | ≤ 0.5
34 | G25C U32A A40C | ≤ 0.5
35 | G25A G48C G52C C55U | ≤ 0.5
36 | G25A C46U A57U | 0.965
37 | G25C U26G A36G C46G A70U | ≤ 0.5
38 | U26A A43U A70U | 0.838
39 | G25C C61G G67C | 0.527
40 | U26A A65U G67A | 0.62
41 | G25C A42G C55U | ≤ 0.5
42 | G25C U47C | 0.954
43 | U26A A40C | 0.755
44 | G25C U32C C46U G50A | 0.667
45 | G25C A40U C49U | 0.66
46 | G25A C46U C62G | 0.739
47 | G25C C27G G58A | ≤ 0.5
48 | G25C U26C | 0.904

Row | Variant | yeast fitness
49 | G25A G68C | 0.938
50 | G25A U54C | 0.87
51 | G25A U54G | 0.566
52 | G25C A40C C55U | 0.708
53 | G25C A42U C46U | 0.502
54 | G25C U32C A37G A69G A70G | ≤ 0.5
55 | U26A A37C A57U | ≤ 0.5
56 | G25C C62A | 0.845
57 | G25C C62U | 0.999
58 | G25A C34A A65U | 0.616
59 | G25A C34G | 0.726
60 | G25C C33G G50C U54C | ≤ 0.5
61 | G25A U47C | 0.93
62 | U26A A43U G68A | ≤ 0.5
63 | G25U C29A G56C | ≤ 0.5
64 | G25A G41A C46G G50A C62A | ≤ 0.5
65 | G25C C29U C33U A40G G52A U59C A65U | ≤ 0.5
66 | G25A C66U | 0.902
67 | G25A C66A | 0.631
68 | G25C A36C | 0.718
69 | G25C A36U | 0.724
70 | G25C A36G | 0.864
71 | G25A G50A C55A C66A | ≤ 0.5
72 | G25A C31A C62U | 0.586

Row | Variant | yeast fitness
73 | G25C C34U C66U | ≤ 0.5
74 | G25A U64A | 0.901
75 | G25A U64C | 0.902
76 | G25C C29G G41A C49U G63A A65G C66U | ≤ 0.5
77 | G25C G52A U54G | ≤ 0.5
78 | G25C A43C C62A U64G C66G | ≤ 0.5
79 | G25A C33U C62A A70C | ≤ 0.5
80 | G25C C33A A43U A57U A69U | ≤ 0.5
81 | G25A C49U | 0.991
82 | G25A U28A A36U A37U A42U | ≤ 0.5
83 | G25A C31U A70C | 0.731
84 | G25A C31A G51C C55G A57U C66U | ≤ 0.5
85 | G25A C55G | 0.681
86 | G25C C33A A45C C46A | 0.518
87 | G25A G50A | 0.997
88 | G25A G50U | 0.826
89 | G25C C29G G41A C49U A65G C66U | 0.583
90 | G25A G58C | 0.901
91 | G25A G58A | 0.872
92 | G25C C49U G51A A57G | ≤ 0.5
93 | G25A C33G A42G G50A | 0.596
94 | U26A A57G | 0.973
95 | U26A A57U | 0.802
96 | G25A C60G | 0.718

Row | Variant | yeast fitness
97 | G25A C60A | 0.66
98 | G25A G38C | 0.775
99 | G25A C46G | 0.99
100 | G25A C46U | 0.938
101 | U26A A37C C61A | ≤ 0.5
102 | G25C C27G C62U | 0.597
103 | G25C U26G C46G A69U | 0.521
104 | G25C | 1
105 | G25U | 0.937
106 | G25C G39C | 0.685
107 | G25A U59C | 0.775
108 | U26A A42U | 0.981
109 | G25A C46A G52C | 0.615
110 | G25A C34G U54A A65U | ≤ 0.5
111 | G25C G41A | 0.789
112 | U26A A40C U64C C66A | ≤ 0.5
113 | G25A C61A | 0.595
114 | G25A C61U | 0.971
115 | G25A C61G | 0.679
116 | G25A C33A A40G | 0.544
117 | G25A C49U A65G A70C | ≤ 0.5
118 | G25C C30G C60U | ≤ 0.5
119 | G25C G41C C46U U59C A65U | ≤ 0.5
120 | G25C C29A G52A G67A | ≤ 0.5

Row | Variant | yeast fitness
121 | G25C G63A A65C | 0.6
122 | G25C C30G A36U C46U A65G | ≤ 0.5
123 | G25C U28C C55A | 0.539
124 | G25C C29G C46G G51C | ≤ 0.5
125 | G25A G41C C66U | 0.755
126 | G25A G56A | 0.919
127 | G25C A43U G50A A70C | ≤ 0.5
128 | U26A A43G G51C A69U | 0.566
129 | G25C U32C G41A | ≤ 0.5
130 | G25C C30G U32G A42C C49U | 0.543
131 | G25A U47C U64C A70C | 1.06
132 | G25A G41C U54G C61U | ≤ 0.5
133 | G25C A43C | 1.03
134 | G25A G41A C46A A69C | 0.935
135 | G25A U28G | 0.762
136 | G25A C31U A42G C62U A69C | ≤ 0.5
137 | G25C A37G A40C C61G | ≤ 0.5
138 | G25C C46G U64G | ≤ 0.5
139 | G25C G56A | 0.962
140 | U26A A43U A69U | 0.695
141 | G25A U26A C55G G68C A69G | ≤ 0.5
142 | G25A C61U A69C | 0.637
143 | G25C A40C | 0.848
144 | G25C A40G | 0.645

Row | Variant | yeast fitness
145 | G25C G38C G48C C49G | ≤ 0.5
146 | G25A U32C G41A G56A | 0.553
147 | G25A G67C | 0.992
148 | G25A G48C | 1.14
149 | G25C C34A | 0.625
150 | G25C A40U A42C C61A C66U | ≤ 0.5
151 | G25C G41C G68C | 0.565
152 | G25A G52A C66U | 0.637
153 | G25C C60A G67C | ≤ 0.5
154 | G25C C31U G56A | 0.616
155 | G25C A45C C46A | 0.991
156 | G25C G58C G67C | 0.706
157 | G25C U26G C46G | 0.576
158 | G25A C60G C61A G63A | ≤ 0.5
159 | G25A C31A A45C G50A A69U | ≤ 0.5
160 | G25C U32G A65G | ≤ 0.5
161 | G25C C31U U32A C55A A69U | ≤ 0.5
162 | G25A C34U A43U G56A | ≤ 0.5
163 | G25A C34A U47C | ≤ 0.5
164 | G25C G39A C66U | 0.504
165 | G25U A36U G56C A65C | 0.521
166 | G25C G41C C46U A65U | 0.551
167 | G25C U35A | 0.604
